Test results reported in ChEMBL document CHEMBL5058577, “EUbOPEN Chemogenomics Library 2 (Multiplex)” (2022).

Tested on: Fibroblast
Assay: Multiplex assay against human fibroblast
Type: toxicity, cell-based
In short: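 With compound added, live cells were imaged on a CQ1 microscope at 37°C and 5% CO2; staining with Hoechst33342, BioTracker Green Microtubule Cytoskeleton Dye, MitoTracker Red and Annexin V Alexa Fluor 680 had been done at seeding. The CellPathfinder machine-learning gating scheme split cells into Hoechst high-intensity objects or normal cells, normal cells into healthy, pyknosed or fragmented nuclei, and pyknosed cells into mitotic or apoptotic. The tubulin, mitochondrial-mass and membrane-permeability phenotypes are per cents of healthy-nucleus cells.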

[1] = 12 h, 1 µM, compound concentration 1 uM, replicate 1
[2] = 12 h, 1 µM, compound concentration 1 uM, replicate 2
[3] = 12 h, 10 µM, compound concentration 10 uM, replicate 1
[4] = 12 h, 10 µM, compound concentration 10 uM, replicate 2
[5] = 24 h, 1 µM, compound concentration 1 uM, replicate 1
[6] = 24 h, 1 µM, compound concentration 1 uM, replicate 2
[7] = 24 h, 10 µM, compound concentration 10 uM, replicate 1
[8] = 24 h, 10 µM, compound concentration 10 uM, replicate 2
[9] = 48 h, 1 µM, compound concentration 1 uM, replicate 1
[10] = 48 h, 1 µM, compound concentration 1 uM, replicate 2
[11] = 48 h, 10 µM, compound concentration 10 uM, replicate 1
[12] = 48 h, 10 µM, compound concentration 10 uM, replicate 2

SMILES: COc1cc(Nc2ncc3c(n2)-c2ccc(Cl)cc2C(c2c(F)cccc2OC)=NC3)ccc1C(=O)O [ALISERTIB]
- Population Apoptotic (%) [1]: 39%
- Population Fragmented Nuclei (%) [1]: 11%
- Population Healthy Nuclei (%) [1]: 66%
- Population Hoechst High Intensity Objects (%) [1]: 1%
- Population Membrane Permeable-Phenotype (%) [1]: 2%
- Population Mitochondria Different-Phenotype (%) [1]: 4%
- Population Mitotic Cells (%) [1]: 60%
- Population Normal (%) [1]: 98%
- Population Pyknosed Nuclei (%) [1]: 21%
- Population Tubulin-Different-Phenotype (%) [1]: 23%
- Population Apoptotic (%) [2]: 42%
- Population Fragmented Nuclei (%) [2]: 18%
- Population Healthy Nuclei (%) [2]: 47%
- Population Hoechst High Intensity Objects (%) [2]: 8%
- Population Membrane Permeable-Phenotype (%) [2]: 7%
- Population Mitochondria Different-Phenotype (%) [2]: 7%
- Population Mitotic Cells (%) [2]: 57%
- Population Normal (%) [2]: 91%
- Population Pyknosed Nuclei (%) [2]: 33%
- Population Tubulin-Different-Phenotype (%) [2]: 41%
- Population Apoptotic (%) [3]: 56%
- Population Fragmented Nuclei (%) [3]: 28%
- Population Healthy Nuclei (%) [3]: 47%
- Population Hoechst High Intensity Objects (%) [3]: 13%
- Population Membrane Permeable-Phenotype (%) [3]: 1%
- Population Mitochondria Different-Phenotype (%) [3]: 22%
- Population Mitotic Cells (%) [3]: 43%
- Population Normal (%) [3]: 86%
- Population Pyknosed Nuclei (%) [3]: 24%
- Population Tubulin-Different-Phenotype (%) [3]: 69%
- Total Cell Count [3]: 209
- Population Apoptotic (%) [4]: 48%
- Population Fragmented Nuclei (%) [4]: 35%
- Population Healthy Nuclei (%) [4]: 30%
- Population Hoechst High Intensity Objects (%) [4]: 8%
- Population Membrane Permeable-Phenotype (%) [4]: 4%
- Population Mitochondria Different-Phenotype (%) [4]: 16%
- Population Mitotic Cells (%) [4]: 51%
- Population Normal (%) [4]: 91%
- Population Pyknosed Nuclei (%) [4]: 33%
- Population Tubulin-Different-Phenotype (%) [4]: 64%
- Total Cell Count [4]: 89
- Population Apoptotic (%) [5]: 36%
- Population Fragmented Nuclei (%) [5]: 12%
- Population Healthy Nuclei (%) [5]: 69%
- Population Hoechst High Intensity Objects (%) [5]: 2%
- Population Membrane Permeable-Phenotype (%) [5]: 2%
- Population Mitochondria Different-Phenotype (%) [5]: 6%
- Population Mitotic Cells (%) [5]: 63%
- Population Normal (%) [5]: 97%
- Population Pyknosed Nuclei (%) [5]: 18%
- Population Tubulin-Different-Phenotype (%) [5]: 28%
- Total Cell Count [5]: 123
- Population Apoptotic (%) [6]: 48%
- Population Fragmented Nuclei (%) [6]: 26%
- Population Healthy Nuclei (%) [6]: 47%
- Population Hoechst High Intensity Objects (%) [6]: 4%
- Population Membrane Permeable-Phenotype (%) [6]: 4%
- Population Mitotic Cells (%) [6]: 51%
- Population Normal (%) [6]: 95%
- Population Pyknosed Nuclei (%) [6]: 26%
- Population Tubulin-Different-Phenotype (%) [6]: 47%
- Population Apoptotic (%) [7]: 64%
- Population Fragmented Nuclei (%) [7]: 29%
- Population Healthy Nuclei (%) [7]: 44%
- Population Hoechst High Intensity Objects (%) [7]: 13%
- Population Membrane Permeable-Phenotype (%) [7]: 1%
- Population Mitochondria Different-Phenotype (%) [7]: 24%
- Population Mitotic Cells (%) [7]: 35%
- Population Normal (%) [7]: 86%
- Population Pyknosed Nuclei (%) [7]: 25%
- Population Tubulin-Different-Phenotype (%) [7]: 68%
- Total Cell Count [7]: 191
- Population Apoptotic (%) [8]: 56%
- Population Fragmented Nuclei (%) [8]: 45%
- Population Healthy Nuclei (%) [8]: 36%
- Population Hoechst High Intensity Objects (%) [8]: 5%
- Population Membrane Permeable-Phenotype (%) [8]: 0%
- Population Mitochondria Different-Phenotype (%) [8]: 9%
- Population Mitotic Cells (%) [8]: 43%
- Population Normal (%) [8]: 94%
- Population Pyknosed Nuclei (%) [8]: 18%
- Population Tubulin-Different-Phenotype (%) [8]: 71%
- Total Cell Count [8]: 93
- Population Apoptotic (%) [9]: 57%
- Population Fragmented Nuclei (%) [9]: 15%
- Population Healthy Nuclei (%) [9]: 65%
- Population Hoechst High Intensity Objects (%) [9]: 5%
- Population Membrane Permeable-Phenotype (%) [9]: 4%
- Population Mitochondria Different-Phenotype (%) [9]: 5%
- Population Mitotic Cells (%) [9]: 42%
- Population Normal (%) [9]: 94%
- Population Pyknosed Nuclei (%) [9]: 19%
- Population Tubulin-Different-Phenotype (%) [9]: 32%
- Total Cell Count [9]: 115
- Population Apoptotic (%) [10]: 38%
- Population Fragmented Nuclei (%) [10]: 33%
- Population Healthy Nuclei (%) [10]: 42%
- Population Membrane Permeable-Phenotype (%) [10]: 7%
- Population Mitotic Cells (%) [10]: 61%
- Population Pyknosed Nuclei (%) [10]: 24%
- Population Tubulin-Different-Phenotype (%) [10]: 54%
- Population Apoptotic (%) [11]: 84%
- Population Fragmented Nuclei (%) [11]: 38%
- Population Healthy Nuclei (%) [11]: 35%
- Population Hoechst High Intensity Objects (%) [11]: 23%
- Population Membrane Permeable-Phenotype (%) [11]: 5%
- Population Mitochondria Different-Phenotype (%) [11]: 37%
- Population Mitotic Cells (%) [11]: 15%
- Population Normal (%) [11]: 76%
- Population Pyknosed Nuclei (%) [11]: 26%
- Population Tubulin-Different-Phenotype (%) [11]: 80%
- Total Cell Count [11]: 188
- Population Apoptotic (%) [12]: 66%
- Population Fragmented Nuclei (%) [12]: 37%
- Population Healthy Nuclei (%) [12]: 51%
- Population Hoechst High Intensity Objects (%) [12]: 8%
- Population Membrane Permeable-Phenotype (%) [12]: 2%
- Population Mitochondria Different-Phenotype (%) [12]: 15%
- Population Mitotic Cells (%) [12]: 33%
- Population Normal (%) [12]: 91%
- Population Pyknosed Nuclei (%) [12]: 11%
- Population Tubulin-Different-Phenotype (%) [12]: 65%
- Total Cell Count [12]: 85
